Experimental findings from ChEMBL document CHEMBL1148429, “Penicillin-derived inhibitors that simultaneously target both metallo- and serine-beta-lactamases” (Bioorg Med Chem Lett, 2004) are described below.

SMILES strings stand for the structures. In brackets after ≈: the same amount, converted by molar mass. Some results are limits rather than exact numbers.

Test [1] can be described thus: Synergistic activity against VIM-7 beta lactamase produced by Escherichia coli in presence of Piperacillin. In kind it is functional, plasmodium aeruginosa. The note with it: Pseudomonas aeruginosa.
Test [2] in a line: Synergistic activity against VIM-7 beta lactamase produced by Escherichia coli in presence of Piperacillin and Tazobactam. In kind it is functional, plasmodium aeruginosa. The note with it: Pseudomonas aeruginosa. Summed up: (§1)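 Synergy with piperacillin against metallo-β-lactamase-producing strains (IMP-1; SPM-1, VIM-1 or VIM-7 carriers). The initial screen used […] at a 1:1 antibiotic:inhibitor ratio. Inhibitor was tested with tazobactam or DVR-II-183 added as a serine β-lactamase inhibitor, or without one.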

Test [3] in a line: Synergistic activity against VIM-7 beta lactamase produced by Escherichia coli in presence of Piperacillin and DVRII183. The test is classed as functional, plasmodium aeruginosa. The note with it: Pseudomonas aeruginosa. Summed up:
as §1

In test [4] the test system is Pseudomonas aeruginosa. Nature of the test: Synergistic activity against SPM-1 beta lactamase produced by Pseudomonas aeruginosa in presence of Piperacillin and compound 48; S = susceptible.
Test [5] in a line: Synergic activity against IMP-1 beta lactamase produced by Escherichia coli in presence of Piperacillin. The test is classed as functional. In short, it runs like this:
as §1

Test [6] can be described thus: Synergistic activity against VIM-1 beta lactamase produced by Pseudomonas aeruginosa in presence of Piperacillin.
Test [7] can be described thus: Synergic activity against IMP-1 beta lactamase produced by Escherichia coli in presence of Piperacillin and DVRII183. In kind it is functional. In short, it runs like this:
as §1

Test [8] concerns Pseudomonas aeruginosa. Nature of the test: Synergistic activity against VIM-1 beta lactamase produced by Pseudomonas aeruginosa in presence of Piperacillin and Tazobactam; R = Resistant.
The test system of test [9] is Pseudomonas aeruginosa. Nature of the test: Synergistic activity against SPM-1 beta lactamase produced by Pseudomonas aeruginosa in presence of Piperacillin; S = susceptible.
The test system of test [10] is Escherichia coli. Kind of test: Synergic activity against IMP-1 beta lactamase produced by Escherichia coli in presence of Piperacillin and Tazobactam; S = susceptible. The test is classed as functional. Summed up:
as §1

The nature of test [11]: Synergistic activity against VIM-1 beta lactamase produced by Pseudomonas aeruginosa in presence of Piperacillin and DVRII183.
Test [12] deals with Pseudomonas aeruginosa. Kind of test: Synergistic activity against VIM-7 beta lactamase produced by Pseudomonas aeruginosa in presence of Piperacillin and Tazobactam; R = Resistant.
In the next test the target is Beta-lactamase L1 (Stenotrophomonas maltophilia, UniProt P52700). Kind of test: Beta-Lactamase Inhibition of metallo-beta-lactamase representative class B (L1) enzyme. Summed up:
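For the metallo enzyme, inhibitor and enzyme were preincubated for 4 min. Concentrated nitrocefin was then added to give the final assay volume, and IC50 was determined.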

The target of test [13] is Beta-lactamase (Escherichia coli K-12) (UniProt P00811).
The target of test [14] is T1, Metallo-beta-lactamase type 2 (Bacillus cereus, UniProt P14488).
T1 sequence (P14488 whole entry): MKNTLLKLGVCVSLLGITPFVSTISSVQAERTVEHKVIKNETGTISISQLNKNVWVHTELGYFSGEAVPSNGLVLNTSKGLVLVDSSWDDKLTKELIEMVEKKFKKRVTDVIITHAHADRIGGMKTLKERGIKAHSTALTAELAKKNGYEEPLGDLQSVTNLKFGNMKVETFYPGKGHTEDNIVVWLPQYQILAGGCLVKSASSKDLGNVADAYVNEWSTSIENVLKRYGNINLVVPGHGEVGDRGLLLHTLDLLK
Kind of test: Inhibition of class B (BCII) metallo-beta-lactamase representative enzyme. Summed up:
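BCII metallo-β-lactamase assay: inhibitor and enzyme incubated together for 4 min in 970 µL, then concentrated nitrocefin added to 1 mL final volume. IC50 determined from nitrocefin hydrolysis.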

Test [15] in a line: Synergistic activity against VIM-1 beta lactamase produced by Escherichia coli in presence of Piperacillin and Tazobactam. In kind it is functional, plasmodium aeruginosa. The note with it: Pseudomonas aeruginosa. Summed up:
as §1

Test [16] in a line: Synergic activity against IMP-1 beta lactamase produced by Escherichia coli in presence of Piperacillin and Tazobactam. The test is classed as functional. In short, it runs like this:
as §1

The nature of test [17]: Synergistic activity against SPM-1 beta lactamase produced by Pseudomonas aeruginosa in presence of Piperacillin and DVRII183.
Test [18] relates to Pseudomonas aeruginosa. Kind of test: Synergistic activity against VIM-7 beta lactamase produced by Pseudomonas aeruginosa in presence of Piperacillin; R = Resistant.
For test [19], the target named is Beta-lactamase TEM (Escherichia coli) (UniProt P62593). Kind of test: Beta-Lactamase inhibitory activity against representative class A (TEM-1) serine enzyme from Escherichia coli ATCC 35218 in presence of Piperacillin. Summed up: (§2)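 MIC of piperacillin against β-lactamase-producing strains, with the piperacillin concentration varied and the inhibitor held constant at […].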

Test [20] has as its system Pseudomonas aeruginosa. Kind of test: Synergistic activity against VIM-7 beta lactamase produced by Pseudomonas aeruginosa in presence of Piperacillin and compound 48; R = Resistant.
Test [21] relates to Escherichia coli. Kind of test: Synergic activity against IMP-1 beta lactamase produced by Escherichia coli in presence of Piperacillin; S = susceptible. The test is classed as functional. In short, it runs like this: as §1
Test [22] has as its system Escherichia coli. Nature of the test: Synergic activity against IMP-1 beta lactamase producing Escherichia coli in presence of Piperacillin and compound 48; S = susceptible. In kind it is functional. Summed up:
as §1

The nature of test [23]: Synergistic activity against SPM-1 beta lactamase produced by Pseudomonas aeruginosa in presence of Piperacillin and Tazobactam.
Test [24] concerns Pseudomonas aeruginosa. Kind of test: Synergistic activity against VIM-1 beta lactamase produced by Pseudomonas aeruginosa in presence of Piperacillin; R = Resistant.
Test [25] is described as follows: Synergistic activity against SPM-1 beta lactamase produced by Pseudomonas aeruginosa in presence of Piperacillin.
In test [26] the test system is Staphylococcus aureus. Nature of the test: Antibacterial activity was determined against the Staphylococcus aureus ATCC 29213 in presence of Piperacillin. In kind it is functional. In short, it runs like this: as §2
Test [27] deals with Pseudomonas aeruginosa. Kind of test: Synergistic activity against SPM-1 beta lactamase produced by Pseudomonas aeruginosa in presence of Piperacillin and Tazobactam; S = susceptible.
In test [28] the test system is Pseudomonas aeruginosa. Kind of test: Synergistic activity against VIM-1 beta lactamase produced by Pseudomonas aeruginosa in presence of Piperacillin and compound 48; S = susceptible.
The nature of test [29]: Synergistic activity of compound was determined against VIM-7 beta lactamase produced by Pseudomonas aeruginosa.
Test [30] can be described thus: Synergistic activity of compound was determined against […]. The test is classed as functional, plasmodium aeruginosa. The note with it: Pseudomonas aeruginosa. In short, it runs like this:
as §1

A short description of test [31]: Synergistic activity of compound was determined against SPM-1 beta lactamase produced by Pseudomonas aeruginosa.
Test [32] concerns Staphylococcus aureus. Nature of the test: Antibacterial activity was determined against the Staphylococcus aureus ATCC 29213. The test is classed as functional.
The target in test [33] is Beta-lactamase TEM (Escherichia coli) (UniProt P62593). Kind of test: Beta-Lactamase inhibitory activity against represent active class A (TEM-1) serine enzyme from Escherichia coli ATCC 35218.
A short description of test [34]: Synergic activity of compound was determined against IMP-1 beta lactamase produced by Escherichia coli. In kind it is functional. In short, it runs like this: as §1

Beta-lactamase TEM (Escherichia coli), sequence (P62593 whole entry): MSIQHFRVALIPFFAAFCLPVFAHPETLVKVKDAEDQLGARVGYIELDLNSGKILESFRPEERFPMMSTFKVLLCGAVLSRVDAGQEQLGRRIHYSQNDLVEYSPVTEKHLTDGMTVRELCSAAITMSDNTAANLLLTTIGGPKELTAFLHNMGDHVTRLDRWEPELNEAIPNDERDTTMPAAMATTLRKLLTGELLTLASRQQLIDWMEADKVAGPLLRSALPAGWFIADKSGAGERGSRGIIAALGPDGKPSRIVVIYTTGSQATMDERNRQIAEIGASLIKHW
Beta-lactamase L1, sequence (P52700 whole entry): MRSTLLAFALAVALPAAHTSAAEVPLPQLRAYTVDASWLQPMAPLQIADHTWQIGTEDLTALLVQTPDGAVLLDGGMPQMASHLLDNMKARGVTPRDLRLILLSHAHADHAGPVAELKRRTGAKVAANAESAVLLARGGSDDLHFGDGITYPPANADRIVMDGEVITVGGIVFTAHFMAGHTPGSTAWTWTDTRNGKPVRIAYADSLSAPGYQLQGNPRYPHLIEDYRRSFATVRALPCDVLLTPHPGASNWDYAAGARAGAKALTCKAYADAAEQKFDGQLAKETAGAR
Beta-lactamase (Escherichia coli K-12), sequence (P00811 whole entry): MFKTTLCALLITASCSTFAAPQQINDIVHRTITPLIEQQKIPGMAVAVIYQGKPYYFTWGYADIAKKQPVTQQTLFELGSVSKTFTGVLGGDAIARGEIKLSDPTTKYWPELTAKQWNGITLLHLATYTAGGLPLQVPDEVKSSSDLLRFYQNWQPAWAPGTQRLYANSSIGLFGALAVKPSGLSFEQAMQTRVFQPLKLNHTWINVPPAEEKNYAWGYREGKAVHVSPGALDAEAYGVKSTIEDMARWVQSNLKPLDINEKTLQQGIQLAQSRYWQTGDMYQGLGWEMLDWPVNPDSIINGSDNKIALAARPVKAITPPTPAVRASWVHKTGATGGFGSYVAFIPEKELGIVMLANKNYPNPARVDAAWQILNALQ

For the compound `CC1(C)[C@H](C(=O)O)N2C(=O)[C@@H](CS)[C@H]2S1(=O)=O`, the MIC in [1] is more than 128 µg/mL; in test [2], more than 128 µg/mL; in test [3], more than 128 µg/mL; in [5] it was 8 µg/mL; in test [6], more than 128 µg/mL; in test [7] it was 8 µg/mL. Also, the MIC in [11] was 128 µg/mL; in [13] it was 0.25 µg/mL (≈ 0.895 µM); in test [15], more than 128 µg/mL; in test [16], 8 µg/mL; in test [17], 64 µg/mL; in test [19], 8 µg/mL. Moreover, the MIC in test [23] was found to be 64 µg/mL; in test [25], 64 µg/mL; in the test on Staphylococcus aureus [26] it was 2 µg/mL. Besides, the Activity result in the test on Pseudomonas aeruginosa [4] is “Susceptible”; in the test on Pseudomonas aeruginosa [8], “Resistant”; in the test with Pseudomonas aeruginosa [9], “Susceptible”; in the test with Escherichia coli [10] it was “Susceptible”; in the test with Pseudomonas aeruginosa [12], “Resistant”; in the test on Pseudomonas aeruginosa [18], “Resistant”. Also, the Activity result with Pseudomonas aeruginosa [20] is listed as “Resistant”; in the test on Escherichia coli [21], “Susceptible”; with Escherichia coli [22] it was “Susceptible”; in the test on Pseudomonas aeruginosa [24] it was “Resistant”; in the test with Pseudomonas aeruginosa [27] it was “Susceptible”; in the test with Pseudomonas aeruginosa [28], “Susceptible”. In addition, the figures for the IC50 (against Beta-lactamase L1; in test [14]) were 100 nM and 1400 nM, respectively.

As for `CCN1CCN(C(=O)N[C@@H](C(=O)N[C@@H]2C(=O)N3[C@@H]2SC(C)(C)[C@@H]3C(=O)O)c2ccccc2)C(=O)C1=O` [PIPERACILLIN], the MIC in [29] was more than 128 µg/mL; in test [30], more than 128 µg/mL; in test [31], more than 128 µg/mL; in the test on Staphylococcus aureus [32] it was 8 µg/mL (≈ 15.5 µM); in test [33] it was more than 128 µg/mL; in test [34], more than 128 µg/mL.
